Results gathered from unrelated publications.
Lines come from different studies, so protocols differ.
Target: Dual specificity protein kinase CLK2 (CLK2, Homo sapiens, UniProt P49760)
Method: competition with immobilised ligand

COc1ncc2cc3ccccc3nc2c1C#N  remaining binding (cell-free assay; 5 µM): 76%
CCOC(=O)c1cc2cc(-c3cc(C(=O)NCc4ccc(C(=O)O)cc4)nn3C)ccc2[nH]1  remaining binding (cell-free assay; 0.1 µM): 96%
O=C(Nc1c[nH]nc1C(=O)NC1CCNCC1)c1cc(F)cc(F)c1  remaining binding (binding; 1 µM): 100%
CN(CCCC(F)(F)F)c1nccc(-c2cnn3ncccc23)n1  remaining binding (binding; 1 µM): 47%
Cc1cc(C)c(-n2ccn3nc(-c4cccnc4)cc23)cc1NC(=O)c1cc(C#N)cc(S(F)(F)(F)(F)F)c1  remaining binding (cell-free assay; 0.1 µM): 91%
COc1cnc(Nc2cccc(S(N)(=O)=O)c2)nc1N1CCN(c2ccccc2)CC1  remaining binding (binding; 1 µM): 99%
O=C(c1ccc(Nc2ncc(Cl)c(-c3ccc(Cl)s3)n2)cc1)N1CCC(N2CCCC2)CC1  remaining binding (binding; 1 µM): 5.2%
FC(F)(F)Oc1cccc(-c2cnc3ccc(-c4ccncc4)nn23)c1  remaining binding (cell-free assay; 5 µM): 6.2%
COc1cnc(Nc2cccc(S(N)(=O)=O)c2)nc1N1CCN(c2ccccc2)C(=O)C1  remaining binding (binding; 1 µM): 76%
O=C(NCCCN1CCOCC1)c1ccc(Nc2ncc(Cl)c(-c3ccc(Cl)s3)n2)cc1  remaining binding (binding; 1 µM): 5.7%
C[C@H](NC(=O)c1cnc2n1[C@](C)(Cc1ccc(C#N)cc1)C(=O)N2c1cc(Cl)c(F)c(Cl)c1)C(=O)NC1(c2ccccn2)CC1  remaining binding (cell-free assay; 1 µM): 97%
O=C(c1ccc(Nc2ncc(Cl)c(-c3cc4ccccc4s3)n2)cc1)N1CCC(N2CCCC2)CC1  remaining binding (binding; 1 µM): 6.7%
CC(=O)C1=C(C)N(c2cccc(C(F)(F)F)c2)C(=O)N[C@@H]1c1ccc(C#N)nc1  remaining binding (cell-free assay; 1 µM): 100%
c1cncc(-c2cccc(Nc3nccc(NC4CCCCC4)n3)c2)c1  remaining binding (binding; 10 µM): 15%
